Here are results for 167 variants from the RNAGym collection of RNA variant scans (doi:10.1101/gad.245936.114).

This sample holds only a part of the variants without activity. Where only a bound is given, the exact number is not on record here.

B1: tRNA (parent)
chain: CUCUCGGUAGCCAAGUUGGUUUAAGGCGCAAGACUUUAAUUUAUCACUACGAAAUCUUGAGAUCGGGCGUUCGACUCGCCCCCGGGAGAUUUUUUCCUCGAGCAA

Variants of B1 are the subject of this series. Nature of the series: nonsense suppression (GFP-seq) (ratio to wild type); higher = more function; SUP4oc tRNA, yeast GFP reporter sort-seq. Summed up:
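Yeast carrying genome-integrated SUP4oc tRNA variants from a library with ~3% random mutations were grown in raffinose/galactose medium with 80 mg/L adenine. Each strain also carried a galactose-driven GFP ochre reporter and RFP. Cells were sorted into GFP/RFP bins, and each bin was Illumina-sequenced (phred ≥30). Nonsense suppression (GFPSEQ) is the bin median GFP/RFP, weighted by each variant's estimated cell share per bin, relative to wild-type SUP4oc; variants needed ≥100 reads and ≥30 cells.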
Turning to C5G G84U, the nonsense suppression worked out at 0.475.

Turning to G7A C11U U35A A54C C64U C83G, the nonsense suppression is at most 0.026. In the case of G7A A30U it was 0.0309. In the case of U4C C34G C82U it was 0.179. In the case of G6U A60G G61A G65C it was at most 0.026; in that of U4G A14U G26A, at most 0.026; in that of C5A G7U U20G A74U, at most 0.026.

Turning to C5U A23G, the nonsense suppression is 0.0405. In the case of C5U U8C G65A it was at most 0.026; in that of G7A G86U, at most 0.026. In the case of C5U U20C it was at most 0.026; in that of C5U G69A, at most 0.026. Regarding U4G A54U, the nonsense suppression was 0.469. In the case of G7A G26U it was at most 0.026; in that of C5U G7U G25A, at most 0.026. Then G7A A24U C75U G78C, with at most 0.026; and U4C, with 0.585.

Turning to U4G, the nonsense suppression was determined as 1.16. In the case of G7A G25U it was at most 0.026; in that of U4G C77U, 0.0723.

Consider U4G C77A, for which the nonsense suppression turned out to be 0.0479.

Turning to U4G G59A, the nonsense suppression was 0.0506. Then U4C C11A A33G A74U, with at most 0.026; and C5U C79U, with 0.0439; and C5A G19U U55G A60U, with at most 0.026. Turning to C5U G85A, the nonsense suppression came to 0.08. Take C5U G85U: the nonsense suppression worked out at 0.0303. Then U4G G61A, with 0.189. Then U4G G61U, with 0.804; and G6U U57A, with at most 0.026. In the case of U4C G61A it was 1.25; in that of U4C G61C, 0.86.

Regarding U4C G61U, the nonsense suppression was determined as 1.02. As to G6A A62U, the nonsense suppression was at most 0.026.

Turning to U4G U76A, the nonsense suppression came to 0.109. In the case of U4C A9C G84A it was 0.0602; in that of U4G G78U, 0.0997. Then U4G G18C G28A A74G, with at most 0.026; and U4C C27U, with 0.792; and C5U A62U G69C A87U, with at most 0.026. Then C5A U58A G78C, with at most 0.026; and G6A A24G, with 0.0293; and G6A A24U, with 0.0308.

Take U4C C12U: the nonsense suppression amounted to 0.745. In the case of C5U G6U G84C it was at most 0.026. With U4C C29U, the nonsense suppression amounted to 1.03. In the case of U4C C29A it was 1.11.

Turning to U4G A13U, the nonsense suppression came out at 0.191. In the case of U4C A13U G78A it was 0.424. Then C5U A31G U71C, with at most 0.026. Then U4C G7U U8C G69C, with at most 0.026. As for C5U G66U G78A, the nonsense suppression was at most 0.026. U4G A9C: the nonsense suppression turned out to be 0.0511. As to U4C C12G C64G G66C, the nonsense suppression is at most 0.026. C5G C12G: the nonsense suppression was found to be 0.174. As to U4C A87C, the nonsense suppression stood at 0.197. In the case of U4C A87G it was 1.1; in that of C5A A14U A33C U55C, at most 0.026. In the case of G7A G61A it was at most 0.026; in that of U4C A31G G65A, at most 0.026; in that of G7A U17C A24G G32U U71C A87U, at most 0.026. Regarding G6C A14G A60C G65U C79G G86C, the nonsense suppression is at most 0.026. Then C5G G6C A9C A89C, with at most 0.026. Then G7A U20G C34U A62C, with at most 0.026; and U4G A13G U16C, with 0.0797; and C5U A60C, with 0.0867. In the case of C5U U17C it was 0.0495; in that of C5A U8C G15C A60C, at most 0.026; in that of C5U G84A, 1.15. Regarding C5G G78U, the nonsense suppression is 0.0283. In the case of C5U U55G C68A A74U it was at most 0.026; in that of G6U U70C, at most 0.026; in that of U4G A60U, 1.12. In the case of U4G U17C it was 0.45; in that of C5G G7U C11G, at most 0.026. Then G6C U20G, with at most 0.026; and G6C U20A, with at most 0.026. Turning to G6U A9U, the nonsense suppression worked out at 0.0343. Consider C5A U8C A9U C80A, for which the nonsense suppression is at most 0.026.

As for G7A A13U U58G G86C, the nonsense suppression was at most 0.026. In the case of G6U U63C it was at most 0.026. In the case of U4G G6U U21C U55C C79G it was at most 0.026; in that of G6U U16G G59A G78A, at most 0.026. As to U4G U22A, the nonsense suppression worked out at 0.216. In the case of U4G U22G it was 0.492. Then U4C U55A G67A C79G C83G, with at most 0.026; and U4C A33G, with 0.0434; and U4G U17G G69A, with at most 0.026. Then C5U A30U, with 0.138; and C5A U8A, with at most 0.026; and C5A U8C, with at most 0.026. Take G6C C34G A54U: the nonsense suppression is at most 0.026.

On to U4G A74G, for which the nonsense suppression came out at 0.0287. In the case of U4G C79U it was 0.173; in that of U4C G15A, 0.746.

For the variant U4G A60C G85A, the nonsense suppression is at most 0.026. In the case of G6A U8G it was at most 0.026. In the case of C5A G78U it was 0.0303; in that of C5A G78A, 0.0335; in that of C5A G78C, at most 0.026.

With G7A U16G G26C U71G, the nonsense suppression is at most 0.026. In the case of U4G U16C it was 0.882; in that of C5U C68U, at most 0.026.

For G7A A60G, the nonsense suppression stood at 0.053. In the case of U4C C68U U76C it was 1.13. Regarding G6C C12G C72G C75U G85C, the nonsense suppression is at most 0.026. In the case of U4C U71C it was at most 0.026; in that of U4C C83U, 1.17; in that of G6U U63G U71C G85U A89C, at most 0.026.

For the variant U4C A14U, the nonsense suppression stood at 0.0343. Then C5U U76A C79A, with at most 0.026; and U4C G61U C79G A89G, with at most 0.026.

With G7A U20C C82A G86A G88A A89C, the nonsense suppression was at most 0.026. Regarding C5U U63A, the nonsense suppression is 0.0305. With C5U C75U, the nonsense suppression was 0.0347. In the case of C5U C75A it was 0.209; in that of U4C U63G, 0.0946. Then U4C A13C A24U, with 0.488; and C5U C12G A13G C29A, with at most 0.026. Then C5U A13G A14C, with at most 0.026. Regarding G6A A13U, the nonsense suppression stood at 0.0458. In the case of G6A A13G it was at most 0.026.

As for C5G U20G C75G G88U, the nonsense suppression is at most 0.026.

On to U4C G7U, for which the nonsense suppression turned out to be 0.202.

For the variant C5A A31C, the nonsense suppression was at most 0.026.

For the variant C5U G61A, the nonsense suppression came out at 0.0314. Then G6U U76G, with at most 0.026; and G7A A24C, with 0.123; and U4G U57G A60U, with at most 0.026. Regarding U4C U17G G25C G66U U70C G84U, the nonsense suppression is at most 0.026. In the case of U4C U35C G69C it was at most 0.026; in that of C5A A24C, 0.0269; in that of U4G G73U, 0.0898. In the case of U4G G73C it was 0.0291; in that of C5U G28C, 0.0292; in that of C5A U76C G86C, at most 0.026.

With U4C U20C, the nonsense suppression was 1.05.

As for U4C G26U C34G U35A C82A, the nonsense suppression is at most 0.026.

G6U C82A A87U: the nonsense suppression was at most 0.026. In the case of G6U U16C U17C G19U it was at most 0.026; in that of U4G U71A, 0.0967.

On to U4C U21C G67A, for which the nonsense suppression amounted to 0.0868. In the case of U4C C34A it was 0.0274; in that of U4C C34G, 0.0649; in that of C5U U8A A9C G10C C12U G25U A31G, at most 0.026.

As for C5G C34U A74U C77A, the nonsense suppression is at most 0.026. Regarding G6U G7C A33U, the nonsense suppression was at most 0.026. In the case of C5G A33G G65A G66C it was at most 0.026. Then C5A C64A C77A, with at most 0.026; and G6C U57C G65A G67A A74C G78C, with at most 0.026; and G6A U63G C81U, with at most 0.026. In the case of U4C U57A it was 0.609; in that of U4C U57G, 0.0337; in that of C5A C27G G73A, at most 0.026. Turning to C5A U55C A89G, the nonsense suppression was at most 0.026.

As to G6A G28C, the nonsense suppression is 0.0666.

Consider G6U U17G C83A, for which the nonsense suppression stood at 1.15.

On to C5G U55C G69C G86U, for which the nonsense suppression was at most 0.026. Then C5A A9C A24G G85A, with at most 0.026; and G6C U16A C56G U57C U58C U71C, with at most 0.026; and G7A G10U U20A U35G U57G U63C, with at most 0.026. In the case of C5U G26C G65C U76A it was at most 0.026. With C5U U55C G88A, the nonsense suppression is at most 0.026. Regarding U4G U20C A33G, the nonsense suppression is 0.0309. Then C5G G25A A89G, with at most 0.026; and C5A G15A A33G, with at most 0.026; and U4G C68G, with 0.0622.
